Data reported in paper PMC6606825 (Journal of Ginseng Research, 2018).

Assay: Pharmacokinetics of CK and its metabolite 20
Format: in vivo, healthy Chinese volunteers
Procedure, shortened: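 Healthy adults given one oral tablet dose fasting (overnight, or 10 h in a crossover food-effect arm); 30 subjects from the 100/200/400 mg groups were pooled with 24 from 200 mg fasting periods. Plasma was stored at −70°C, extracted with MTBE plus internal standards and assayed by LC-MS/MS. Cmax was observed and AUClast calculated by linear trapezoid, each divided by dose. The metabolite/parent ratio was also calculated. Genotyping used Sequenom MassARRAY, and log-transformed values were compared by one-way ANOVA.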

[1] = ABCC4 rs2274406 TT (first line), mean (SD)
[2] = ABCC4 rs2274406 TT (third line), mean (SD)
[3] = ABCG2 rs2054576 AA (first line), mean (SD)
[4] = ABCG2 rs2054576 AA (third line), mean (SD)

Structure (SMILES): CC(C)=CCC[C@](C)(O)[C@H]1CC[C@]2(C)[C@@H]1[C@H](O)C[C@@H]1[C@@]3(C)CC[C@H](O)C(C)(C)[C@@H]3CC[C@]12C [20(S)-PPD, 20(S)-protopanaxadiol]
- Ratio 20(S)-PPD/CK AUClast/D (ABCC4 rs1151471 TT, mean (SD)): 2.12 (2.57) %
- Ratio 20(S)-PPD/CK Cmax/D (ABCC4 rs1151471 TT, mean (SD)): 0.52 (0.50) %
- 20(S)-PPD AUClast/D (ABCC4 rs1189437 GG, n = 1): 3.78 (−)
- 20(S)-PPD Cmax/D (ABCC4 rs1189437 GG, n = 1): 0.11 (−)
- Ratio 20(S)-PPD/CK AUClast/D (ABCC4 rs1189437 GG, n = 1): 31.18 (−) %
- Ratio 20(S)-PPD/CK Cmax/D (ABCC4 rs1189437 GG, n = 1): 6.05 (−) %
- 20(S)-PPD AUClast/D (ABCC4 rs1189437 GT, mean (SD)): 1.25 (0.80)
- 20(S)-PPD Cmax/D (ABCC4 rs1189437 GT, mean (SD)): 0.05 (0.03)
- Ratio 20(S)-PPD/CK AUClast/D (ABCC4 rs1189437 GT, mean (SD)): 7.87 (7.32) %
- Ratio 20(S)-PPD/CK Cmax/D (ABCC4 rs1189437 GT, mean (SD)): 2.35 (2.55) %
- 20(S)-PPD AUClast/D (ABCC4 rs1189437 TT, mean (SD)): 0.54 (0.49)
- 20(S)-PPD Cmax/D (ABCC4 rs1189437 TT, mean (SD)): 0.02 (0.02)
- Ratio 20(S)-PPD/CK AUClast/D (ABCC4 rs1189437 TT, mean (SD)): 2.03 (2.50) %
- Ratio 20(S)-PPD/CK Cmax/D (ABCC4 rs1189437 TT, mean (SD)): 0.50 (0.49) %
- 20(S)-PPD AUClast/D (ABCC4 rs1751034 TC, mean (SD)): 1.51 (1.01)
- 20(S)-PPD Cmax/D (ABCC4 rs1751034 TC, mean (SD)): 0.05 (0.04)
- Ratio 20(S)-PPD/CK Cmax/D (ABCC4 rs1751034 TC, mean (SD)): 2.88 (2.68) %
- 20(S)-PPD AUClast/D (ABCC4 rs1751034 TT, mean (SD)): 0.59 (0.51)
- 20(S)-PPD Cmax/D (ABCC4 rs1751034 TT, mean (SD)): 0.02 (0.02)
- Ratio 20(S)-PPD/CK AUClast/D (ABCC4 rs1751034 TT, mean (SD)): 2.17 (2.45) %
- Ratio 20(S)-PPD/CK Cmax/D (ABCC4 rs1751034 TT, mean (SD)): 0.55 (0.50) %
- 20(S)-PPD AUClast/D (ABCC4 rs2274406 CT, mean (SD)): 0.77 (0.73)
- 20(S)-PPD Cmax/D (ABCC4 rs2274406 CT, mean (SD)): 0.03 (0.03)
- Ratio 20(S)-PPD/CK AUClast/D (ABCC4 rs2274406 CT, mean (SD)): 3.81 (4.77) %
- Ratio 20(S)-PPD/CK Cmax/D (ABCC4 rs2274406 CT, mean (SD)): 1.15 (1.88) %
- 20(S)-PPD AUClast/D [1]: 0.78 (0.55)
- 20(S)-PPD Cmax/D [1]: 0.03 (0.03)
- Ratio 20(S)-PPD/CK AUClast/D [1]: 2.75 (2.87) %
- Ratio 20(S)-PPD/CK Cmax/D [1]: 0.63 (0.46) %
- 20(S)-PPD AUClast/D [2]: 0.97 (1.01)
- 20(S)-PPD Cmax/D [2]: 0.03 (0.03)
- Ratio 20(S)-PPD/CK AUClast/D [2]: 6.34 (9.72) %
- Ratio 20(S)-PPD/CK Cmax/D [2]: 1.49 (1.93) %
- 20(S)-PPD AUClast/D (ABCC4 rs2274407 CA, mean (SD)): 0.70 (0.61)
- 20(S)-PPD Cmax/D (ABCC4 rs2274407 CA, mean (SD)): 0.03 (0.02)
- Ratio 20(S)-PPD/CK AUClast/D (ABCC4 rs2274407 CA, mean (SD)): 3.96 (6.67) %
- Ratio 20(S)-PPD/CK Cmax/D (ABCC4 rs2274407 CA, mean (SD)): 1.04 (1.40) %
- 20(S)-PPD AUClast/D (ABCC4 rs2274407 CC, mean (SD)): 0.87 (0.83)
- 20(S)-PPD Cmax/D (ABCC4 rs2274407 CC, mean (SD)): 0.03 (0.03)
- Ratio 20(S)-PPD/CK AUClast/D (ABCC4 rs2274407 CC, mean (SD)): 4.39 (6.18) %
- Ratio 20(S)-PPD/CK Cmax/D (ABCC4 rs2274407 CC, mean (SD)): 1.18 (1.84) %
- 20(S)-PPD AUClast/D (ABCC4 rs4148546 AA, mean (SD)): 1.01 (0.97)
- 20(S)-PPD Cmax/D (ABCC4 rs4148546 AA, mean (SD)): 0.03 (0.03)
- Ratio 20(S)-PPD/CK AUClast/D (ABCC4 rs4148546 AA, mean (SD)): 6.66 (9.45) %
- Ratio 20(S)-PPD/CK Cmax/D (ABCC4 rs4148546 AA, mean (SD)): 1.37 (1.86) %
- 20(S)-PPD AUClast/D (ABCC4 rs4148546 GA, mean (SD)): 0.87 (0.75)
- 20(S)-PPD Cmax/D (ABCC4 rs4148546 GA, mean (SD)): 0.03 (0.03)
- Ratio 20(S)-PPD/CK AUClast/D (ABCC4 rs4148546 GA, mean (SD)): 4.17 (4.77) %
- Ratio 20(S)-PPD/CK Cmax/D (ABCC4 rs4148546 GA, mean (SD)): 1.32 (1.94) %
- 20(S)-PPD AUClast/D (ABCC4 rs4148546 GG, mean (SD)): 0.47 (0.46)
- 20(S)-PPD Cmax/D (ABCC4 rs4148546 GG, mean (SD)): 0.02 (0.02)
- Ratio 20(S)-PPD/CK AUClast/D (ABCC4 rs4148546 GG, mean (SD)): 1.34 (1.47) %
- Ratio 20(S)-PPD/CK Cmax/D (ABCC4 rs4148546 GG, mean (SD)): 0.41 (0.46) %
- 20(S)-PPD AUClast/D [3]: 0.78 (0.79)
- 20(S)-PPD Cmax/D [3]: 0.03 (0.03)
- Ratio 20(S)-PPD/CK AUClast/D [3]: 4.17 (5.11) %
- Ratio 20(S)-PPD/CK Cmax/D [3]: 1.26 (1.98) %
- 20(S)-PPD AUClast/D [4]: 2.05 (1.51)
- 20(S)-PPD Cmax/D [4]: 0.06 (0.04)
- Ratio 20(S)-PPD/CK AUClast/D [4]: 12.95 (15.83) %
- Ratio 20(S)-PPD/CK Cmax/D [4]: 2.56 (3.02) %
- 20(S)-PPD AUClast/D (ABCG2 rs2054576 GA, mean (SD)): 0.73 (0.53)
- 20(S)-PPD Cmax/D (ABCG2 rs2054576 GA, mean (SD)): 0.03 (0.02)
- Ratio 20(S)-PPD/CK AUClast/D (ABCG2 rs2054576 GA, mean (SD)): 3.30 (5.27) %
- Ratio 20(S)-PPD/CK Cmax/D (ABCG2 rs2054576 GA, mean (SD)): 0.83 (1.11) %
- 20(S)-PPD AUClast/D (ABCG2 rs2231142 GG, mean (SD)): 0.62 (0.53)
- 20(S)-PPD Cmax/D (ABCG2 rs2231142 GG, mean (SD)): 0.02 (0.02)
- Ratio 20(S)-PPD/CK AUClast/D (ABCG2 rs2231142 GG, mean (SD)): 2.95 (3.04) %
- Ratio 20(S)-PPD/CK Cmax/D (ABCG2 rs2231142 GG, mean (SD)): 0.78 (0.71) %
- 20(S)-PPD AUClast/D (ABCG2 rs2231142 GT, mean (SD)): 0.88 (0.83)
- 20(S)-PPD Cmax/D (ABCG2 rs2231142 GT, mean (SD)): 0.03 (0.04)
- Ratio 20(S)-PPD/CK AUClast/D (ABCG2 rs2231142 GT, mean (SD)): 4.13 (5.64) %
- Ratio 20(S)-PPD/CK Cmax/D (ABCG2 rs2231142 GT, mean (SD)): 1.45 (2.39) %
- 20(S)-PPD AUClast/D (ABCG2 rs2231142 TT, mean (SD)): 2.05 (1.51)
- 20(S)-PPD Cmax/D (ABCG2 rs2231142 TT, mean (SD)): 0.06 (0.04)
- Ratio 20(S)-PPD/CK AUClast/D (ABCG2 rs2231142 TT, mean (SD)): 12.95 (15.83) %
- Ratio 20(S)-PPD/CK Cmax/D (ABCG2 rs2231142 TT, mean (SD)): 2.56 (3.02) %
- 20(S)-PPD AUClast/D (ABCG2 rs2231148 AA, mean (SD)): 0.68 (0.31)
- 20(S)-PPD Cmax/D (ABCG2 rs2231148 AA, mean (SD)): 0.03 (0.01)
- Ratio 20(S)-PPD/CK AUClast/D (ABCG2 rs2231148 AA, mean (SD)): 3.01 (2.32) %
- Ratio 20(S)-PPD/CK Cmax/D (ABCG2 rs2231148 AA, mean (SD)): 0.84 (0.60) %
- 20(S)-PPD AUClast/D (ABCG2 rs2231148 AT, mean (SD)): 0.93 (0.97)
- 20(S)-PPD Cmax/D (ABCG2 rs2231148 AT, mean (SD)): 0.03 (0.04)
- Ratio 20(S)-PPD/CK AUClast/D (ABCG2 rs2231148 AT, mean (SD)): 4.06 (6.40) %
- Ratio 20(S)-PPD/CK Cmax/D (ABCG2 rs2231148 AT, mean (SD)): 1.42 (2.72) %
- 20(S)-PPD AUClast/D (ABCG2 rs2231148 TT, mean (SD)): 0.80 (0.80)
- 20(S)-PPD Cmax/D (ABCG2 rs2231148 TT, mean (SD)): 0.03 (0.02)
- Ratio 20(S)-PPD/CK AUClast/D (ABCG2 rs2231148 TT, mean (SD)): 4.75 (7.36) %
- Ratio 20(S)-PPD/CK Cmax/D (ABCG2 rs2231148 TT, mean (SD)): 1.11 (1.45) %
- 20(S)-PPD AUClast/D (ABCG2 rs2725248 AA, mean (SD)): 0.69 (0.78)
- 20(S)-PPD Cmax/D (ABCG2 rs2725248 AA, mean (SD)): 0.02 (0.03)
- Ratio 20(S)-PPD/CK AUClast/D (ABCG2 rs2725248 AA, mean (SD)): 3.94 (7.05) %
- Ratio 20(S)-PPD/CK Cmax/D (ABCG2 rs2725248 AA, mean (SD)): 0.92 (1.40) %
- 20(S)-PPD AUClast/D (ABCG2 rs2725248 CA, mean (SD)): 1.05 (0.79)
- 20(S)-PPD Cmax/D (ABCG2 rs2725248 CA, mean (SD)): 0.04 (0.03)
- Ratio 20(S)-PPD/CK AUClast/D (ABCG2 rs2725248 CA, mean (SD)): 4.84 (5.49) %
- Ratio 20(S)-PPD/CK Cmax/D (ABCG2 rs2725248 CA, mean (SD)): 1.53 (2.29) %
- 20(S)-PPD AUClast/D (ABCG2 rs2725248 CC, mean (SD)): 0.96 (1.03)
- 20(S)-PPD Cmax/D (ABCG2 rs2725248 CC, mean (SD)): 0.03 (0.03)
- Ratio 20(S)-PPD/CK AUClast/D (ABCG2 rs2725248 CC, mean (SD)): 3.24 (3.92) %
